Measurements from ChEMBL document CHEMBL5236609, “Optimization of 1,2,4-Triazole-3-thiones toward Broad-Spectrum Metallo-β-lactamase Inhibitors Showing Potent Synergistic Activity on VIM- and NDM-1-Producing Clinical Isolates” (J Med Chem, 2022).

Tests used:
Bacteria = test: Binding affinity to bacterial VIM-2 (unknown origin) assessed as Gibbs free energy by isothermal calorimetric assay
Summary of the method: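 ITC at 25 °C. VIM-2 at 19 μM in 10 mM HEPES-NaOH, 0.15 M NaCl, pH 7.5 with DMSO matched to 1%, titrated with compound at 200 μM: one 0.5 μL injection, then 19 × 2 μL at 150 s intervals. Buffer dilution heats subtracted. Nonlinear fit gives n, Ka and ΔH°; values regarded as apparent.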

Klebsiella pneumoniae [1] = test: Antimicrobial activity against blaVIM-1-producing multidrug-resistant Klebsiella pneumoniae 7023 clinical isolate assessed as meropenem MIC using cation-adjusted Mueller-Hinton broth at 32 ug/ml by broth microdilution method (reference value: […] ug/ml); assay type: functional; details: dose 32 µg/ml
Summary of the method: (§1)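 Checkerboard broth microdilution in cation-supplemented Mueller–Hinton broth, inoculum 5×10^4 CFU/well, per CLSI. […] The average fractional inhibitory concentration index was computed from the checkerboard.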

Klebsiella pneumoniae [2] = test: Antimicrobial activity against blaVIM-1-producing multidrug-resistant Klebsiella pneumoniae 7023 clinical isolate assessed as meropenem MIC using cation-adjusted Mueller-Hinton broth at 0.5 ug/ml by broth microdilution method (reference value: […] ug/ml); assay type: functional; details: dose 0.5 µg/ml; summary of the method: as §1
Klebsiella pneumoniae [3] = test: Antimicrobial activity against blaVIM-4-producing multidrug-resistant Klebsiella pneumoniae VA-416/02 clinical isolate assessed as meropenem MIC using cation-adjusted Mueller-Hinton broth at 32 ug/ml by broth microdilution method (reference value: […] ug/ml); assay type: functional; details: dose 32 µg/ml; summary of the method: as §1
Klebsiella pneumoniae [4] = test: Antimicrobial activity against blaVIM-4-producing multidrug-resistant Klebsiella pneumoniae VA-416/02 clinical isolate assessed as meropenem MIC using cation-adjusted Mueller-Hinton broth at 16 ug/ml by broth microdilution method (reference value: […] ug/ml); assay type: functional; details: dose 16 µg/ml; summary of the method: as §1
Klebsiella pneumoniae [5] = test: Antimicrobial activity against blaVIM-4-producing multidrug-resistant Klebsiella pneumoniae VA-416/02 clinical isolate assessed as meropenem MIC using cation-adjusted Mueller-Hinton broth at 0.5 ug/ml by broth microdilution method (reference value: […] ug/ml); assay type: functional; details: dose 0.5 µg/ml; summary of the method: as §1

Question: How did the deltaG (Bacteria) turn out when O=C(O)[C@H](CCCn1c(-c2ccccc2)n[nH]c1=S)N(Cc1c[nH]cn1)Cc1c[nH]cn1 was run?
Answer: Its deltaG is -8.4 kcal/mol.

Question: What about the MIC (Klebsiella pneumoniae [1]) of the same compound?
Answer: The MIC was 0.03 µg/mL.

Question: And the MIC (Klebsiella pneumoniae [2])?
Answer: The MIC was 16 µg/mL.

Question: And the MIC (Klebsiella pneumoniae [3])?
Answer: The MIC was 0.03 µg/mL.

Question: And the MIC (Klebsiella pneumoniae [4])?
Answer: Its MIC is 0.06 µg/mL.

Question: And the MIC (Klebsiella pneumoniae [5])?
Answer: The MIC was 16 µg/mL.
